Source: ChEMBL document CHEMBL1811920, “Chemical constituents of a marine fungus, Arthrinium sacchari” (J Nat Prod, 2011)

How the values were obtained:
[1] = Antiangiogenesis activity in HUAEC assessed as inhibition of VEGF-induced cell proliferation after 72 hrs by MTT assay; format: functional; conditions: Homo sapiens
How it was run: (§1)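 Cells were purchased primary endothelial cells, maintained at 37 C in 5% CO2: HUVECs in EGM-2 Bulletkit medium and HUAECs in EGM-2MV Bulletkit medium. For the assay, 3 103 cells/well were seeded in culture medium for 3 h, then switched to 1% FBS EBM-2 for 21 h. VEGF (1 nM) and compounds were added for 72 h. Proliferation was read with WST-8 at 450 nm. Ki8751, a VEGFR2 kinase inhibitor, was the positive control.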

HUVEC = assay: Antiangiogenesis activity in HUVEC assessed as inhibition of VEGF-induced cell proliferation after 72 hrs by MTT assay; format: functional, cell-based; conditions: Homo sapiens; how it was run: as §1

Compound	IC50 [1] [µM]	IC50 (HUVEC) [µM]
C[C@H]1C/C=C/[C@H]2[C@@H]3O[C@]3(C)[C@@H](C)[C@H]3[C@H](Cc4ccccc4)NC(=O)[C@]32OC(=O)O/C=C/[C@@](C)(O)C1=O [CYTOCHALASIN E]	0.011	0.0114
Cc1c(O)cc(O)c2c(=O)oc(CO)c(C)c12 [DECARBOXYHYDROXYCITRINONE]	17.4	7.6
C=C[C@]1(C)C=C2C(=O)C(O)=C3[C@@](C)(CO)CC[C@@H](O)[C@]3(C)[C@@]2(O)CC1 [LIBERTELLENONE C]	68.7	29.7
C=C[C@]1(C)C=C2C(=O)C3=C4[C@@](C)(CC[C@@H](O)[C@]4(C)[C@@]2(O)CC1)[C@@H](O)O3 [LIBERTELLENONE E]	238	236
C=C[C@]1(C)C=C2C(=O)C3=C4[C@@](C)(CC[C@@H](O)[C@]4(C)[C@@]2(O)CC1)CO3 [LIBERTELLENONE F]	97.8	64.1
C=C[C@@]1(C)C=C2C(=O)C(O)=C3[C@](C)(C(=O)O)CC[C@@H]4C[C@]34[C@]2(O)C(=O)C1 [MYROCIN A]	9.2	11
C=C[C@]1(C)C=C2[C@@H](O)[C@@H]3OC(=O)[C@@]4(C)CC[C@H]5C[C@]5([C@@H]34)[C@@]2(O)C(=O)C1 [MYROCIN D]	277	70.8
